Active and inactive are the calls of the source. The rule behind the calls is not given here.

The record followed here is ChEMBL document CHEMBL3098117, “Identification and optimization of an aminoalcohol-carbazole series with antimalarial properties” (ACS Med Chem Lett, 2013).

Data set [1] addresses Sodium channel protein type 5 subunit alpha (Homo sapiens, UniProt Q14524). Nature of the data set: Inhibition of human Nav1.5 channel.
Data set [2] is described as follows: Genotoxicity in micronucleus (unknown origin).
In data set [3] the test system is Plasmodium berghei. Nature of the data set: Antimalarial activity against Plasmodium berghei ANKA expressing GFP infected in NMRI mouse assessed as mean survival days at 100 mg/kg/day, po qd for 4 days measured at 24 hrs after last dose. The data set is classed as functional. A digest of the protocol:
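P. berghei-infected mice dosed orally once daily on days 0–3, starting 4 h postinfection, in groups of 3, 10, 30 and 100 mg/kg/day. Red blood cell parasitemia and plasma exposure measured on day 4, 24 h after the last dose. Mean survival days then monitored over 26 further days.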

Data set [4] relates to Plasmodium berghei. The experiment in a line: Antimalarial activity against Plasmodium berghei ANKA expressing GFP infected in NMRI mouse assessed as increase in mouse survival at 30 mg/kg/day, po qd for 4 days measured at 24 hrs after last dose. The data set is classed as functional, organism-based. The procedure, abridged:
(§1)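 P. berghei-infected mice dosed orally once daily on days 0–3, first dose 4 h postinfection, at 3, 10, 30 and 100 mg/kg/day. Red blood cell parasitemia and plasma exposure measured on day 4, 24 h after last dose; ED50 derived from dose-response; survival then monitored for 26 further days as mean survival days.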

For data set [5], the system named is Plasmodium berghei. Nature of the data set: Antimalarial activity against Plasmodium berghei ANKA expressing GFP infected in NMRI mouse assessed as effect on mouse survival at 10 mg/kg/day, po qd for 4 days measured at 24 hrs after last dose. It counts as functional, organism-based. The procedure, abridged: as §1
Data set [6] relates to Plasmodium berghei. Nature of the data set: Antimalarial activity against Plasmodium berghei ANKA expressing GFP infected in po dosed NMRI mouse assessed as reduction in parasitemia administered qd for 4 days measured at 24 hrs after last dose. The data set is classed as functional. The procedure, abridged: as §1
Data set [7] is described as follows: AUC in NMRI mouse at 1 mg/kg, iv and 5 mg/kg, po by LC-MS/MS analysis. It counts as ADME, organism-based. The settings on record: plasma.
Data set [8] is described as follows: Oral bioavailability in NMRI mouse at 5 mg/kg by LC-MS/MS analysis. It counts as ADME, organism-based. The note with it: in vivo.
Data set [9] deals with Plasmodium falciparum. The experiment in a line: Antimalarial activity against chloroquine, pyrimethamine, quinine-resistant Plasmodium falciparum V1S. It counts as functional. The settings on record: VS/1.
The subject of data set [10] is Plasmodium falciparum. Nature of the data set: Antimalarial activity against chloroquine, pyrimethamine, cycloguanil-resistant Plasmodium falciparum 7G8. It counts as functional, organism-based.
Data set [11] relates to Plasmodium falciparum. The experiment in a line: Antimalarial activity against drug-sensitive Plasmodium falciparum NF54. It counts as functional, organism-based.
Data set [12] deals with Plasmodium falciparum. The experiment in a line: Antimalarial activity against chloroquine and pyrimethamine-resistant Plasmodium falciparum K1. It counts as functional, organism-based. A digest of the protocol: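 P. falciparum cultured with test drug in human red blood cells for 3 days. Growth read out as hypoxanthine incorporation.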
The target of a further data set is Cytochrome P450 3A4 (Homo sapiens, UniProt P08684). Nature of the data set: Inhibition of human recombinant CYP3A4 expressed in baculovirus-infected insect cells preincubated for 15 mins followed by substrate addition measured after 30 mins by luminescence assay. It counts as ADME. The settings on record: recombinant enzyme, 0.5 h.
A further data set concerns the target Cytochrome P450 2C9 (Homo sapiens, UniProt P11712). Nature of the data set: Inhibition of human recombinant CYP2C9 expressed in baculovirus-infected insect cells preincubated for 15 mins followed by substrate addition measured after 30 mins by luminescence assay. The data set is classed as ADME. The settings on record: recombinant enzyme, 0.5 h.
A further data set has as its target T1, Cytochrome P450 2B6 (Homo sapiens, UniProt P20813).
T1 sequence (P20813 whole entry): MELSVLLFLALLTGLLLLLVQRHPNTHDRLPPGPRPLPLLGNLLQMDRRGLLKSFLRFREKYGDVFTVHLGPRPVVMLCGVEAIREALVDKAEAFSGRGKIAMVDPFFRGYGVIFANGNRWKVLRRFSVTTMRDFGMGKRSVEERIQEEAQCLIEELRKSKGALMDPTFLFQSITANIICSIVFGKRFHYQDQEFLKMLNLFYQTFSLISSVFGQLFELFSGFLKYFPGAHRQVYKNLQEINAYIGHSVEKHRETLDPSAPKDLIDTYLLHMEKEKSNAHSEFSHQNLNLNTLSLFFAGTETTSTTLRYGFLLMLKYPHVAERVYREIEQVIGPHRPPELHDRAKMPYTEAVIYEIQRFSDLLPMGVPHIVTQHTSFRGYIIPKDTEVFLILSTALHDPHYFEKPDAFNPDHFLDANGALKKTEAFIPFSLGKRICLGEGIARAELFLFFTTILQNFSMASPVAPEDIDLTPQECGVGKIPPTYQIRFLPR
The experiment in a line: Inhibition of human recombinant CYP2B6 expressed in baculovirus-infected insect cells preincubated for 15 mins followed by substrate addition measured after 30 mins by luminescence assay. It counts as ADME. The settings on record: recombinant enzyme, 0.5 h.

The target of data set [13] is Potassium voltage-gated channel subfamily A member 5 (Homo sapiens) (UniProt P22460). The experiment in a line: Inhibition of human Kv1.5 channel.
In data set [14] the target is T2, Potassium/sodium hyperpolarization-activated cyclic nucleotide-gated channel 4 (Homo sapiens) (UniProt Q9Y3Q4).
T2 sequence (whole entry): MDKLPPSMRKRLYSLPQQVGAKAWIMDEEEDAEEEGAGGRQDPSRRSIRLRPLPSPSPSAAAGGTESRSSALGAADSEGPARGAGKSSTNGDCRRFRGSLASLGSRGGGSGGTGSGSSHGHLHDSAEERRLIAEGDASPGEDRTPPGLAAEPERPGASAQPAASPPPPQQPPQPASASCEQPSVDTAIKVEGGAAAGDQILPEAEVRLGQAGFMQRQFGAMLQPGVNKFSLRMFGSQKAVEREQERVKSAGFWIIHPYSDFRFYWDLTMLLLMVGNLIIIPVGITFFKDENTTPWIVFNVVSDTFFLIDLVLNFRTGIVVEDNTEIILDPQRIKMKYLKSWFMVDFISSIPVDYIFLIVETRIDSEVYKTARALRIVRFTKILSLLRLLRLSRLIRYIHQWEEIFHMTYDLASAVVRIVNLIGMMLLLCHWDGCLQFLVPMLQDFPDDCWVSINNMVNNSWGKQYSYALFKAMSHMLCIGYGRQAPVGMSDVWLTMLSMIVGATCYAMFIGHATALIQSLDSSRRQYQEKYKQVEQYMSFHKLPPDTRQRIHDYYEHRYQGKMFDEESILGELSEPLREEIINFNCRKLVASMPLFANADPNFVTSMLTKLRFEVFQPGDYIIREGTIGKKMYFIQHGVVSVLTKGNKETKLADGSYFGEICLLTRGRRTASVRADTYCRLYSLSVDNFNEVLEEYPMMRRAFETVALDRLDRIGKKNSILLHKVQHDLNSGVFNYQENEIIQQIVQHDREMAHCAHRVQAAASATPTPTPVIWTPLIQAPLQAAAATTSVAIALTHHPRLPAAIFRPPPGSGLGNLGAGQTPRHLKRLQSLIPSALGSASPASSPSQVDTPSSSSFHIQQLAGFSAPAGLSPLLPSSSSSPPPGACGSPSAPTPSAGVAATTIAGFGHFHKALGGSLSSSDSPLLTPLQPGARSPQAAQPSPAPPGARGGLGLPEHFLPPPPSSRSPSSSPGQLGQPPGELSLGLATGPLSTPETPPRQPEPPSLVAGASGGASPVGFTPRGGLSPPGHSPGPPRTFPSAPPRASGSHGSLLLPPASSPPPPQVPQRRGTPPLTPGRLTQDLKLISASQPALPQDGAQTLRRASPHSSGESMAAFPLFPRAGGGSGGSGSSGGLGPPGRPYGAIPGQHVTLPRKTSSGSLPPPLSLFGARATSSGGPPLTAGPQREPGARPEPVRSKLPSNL
Nature of the data set: Inhibition of human HCN4 channel.

Chain of Cytochrome P450 3A4 (P08684 whole entry): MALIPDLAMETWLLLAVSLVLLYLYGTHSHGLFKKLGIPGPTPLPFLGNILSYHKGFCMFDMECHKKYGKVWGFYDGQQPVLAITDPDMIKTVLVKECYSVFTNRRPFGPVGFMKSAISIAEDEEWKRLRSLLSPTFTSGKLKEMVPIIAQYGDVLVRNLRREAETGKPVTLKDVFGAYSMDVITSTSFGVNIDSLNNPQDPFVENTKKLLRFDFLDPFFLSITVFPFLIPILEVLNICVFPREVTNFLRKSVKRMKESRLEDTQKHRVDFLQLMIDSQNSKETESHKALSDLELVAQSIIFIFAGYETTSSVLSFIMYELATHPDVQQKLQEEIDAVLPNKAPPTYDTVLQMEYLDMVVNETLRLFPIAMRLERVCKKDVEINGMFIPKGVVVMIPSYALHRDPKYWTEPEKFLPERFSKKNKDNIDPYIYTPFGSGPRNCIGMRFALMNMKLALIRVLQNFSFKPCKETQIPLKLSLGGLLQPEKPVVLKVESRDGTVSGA
Chain of Cytochrome P450 2C9 (P11712 whole entry): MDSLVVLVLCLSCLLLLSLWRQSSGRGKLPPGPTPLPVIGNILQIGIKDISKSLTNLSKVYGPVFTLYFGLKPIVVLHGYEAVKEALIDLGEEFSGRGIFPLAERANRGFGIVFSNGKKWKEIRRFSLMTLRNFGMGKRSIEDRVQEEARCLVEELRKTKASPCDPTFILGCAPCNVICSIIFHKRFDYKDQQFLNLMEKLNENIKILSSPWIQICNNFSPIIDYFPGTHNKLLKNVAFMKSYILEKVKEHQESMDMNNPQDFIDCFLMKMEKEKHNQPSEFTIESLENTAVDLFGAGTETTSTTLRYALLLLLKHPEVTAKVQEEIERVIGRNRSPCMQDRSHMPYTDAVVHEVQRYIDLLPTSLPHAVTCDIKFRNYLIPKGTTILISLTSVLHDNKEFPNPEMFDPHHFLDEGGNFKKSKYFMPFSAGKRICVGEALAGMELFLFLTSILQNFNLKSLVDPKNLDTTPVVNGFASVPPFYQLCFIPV
Chain of Sodium channel protein type 5 subunit alpha (Q14524 whole entry): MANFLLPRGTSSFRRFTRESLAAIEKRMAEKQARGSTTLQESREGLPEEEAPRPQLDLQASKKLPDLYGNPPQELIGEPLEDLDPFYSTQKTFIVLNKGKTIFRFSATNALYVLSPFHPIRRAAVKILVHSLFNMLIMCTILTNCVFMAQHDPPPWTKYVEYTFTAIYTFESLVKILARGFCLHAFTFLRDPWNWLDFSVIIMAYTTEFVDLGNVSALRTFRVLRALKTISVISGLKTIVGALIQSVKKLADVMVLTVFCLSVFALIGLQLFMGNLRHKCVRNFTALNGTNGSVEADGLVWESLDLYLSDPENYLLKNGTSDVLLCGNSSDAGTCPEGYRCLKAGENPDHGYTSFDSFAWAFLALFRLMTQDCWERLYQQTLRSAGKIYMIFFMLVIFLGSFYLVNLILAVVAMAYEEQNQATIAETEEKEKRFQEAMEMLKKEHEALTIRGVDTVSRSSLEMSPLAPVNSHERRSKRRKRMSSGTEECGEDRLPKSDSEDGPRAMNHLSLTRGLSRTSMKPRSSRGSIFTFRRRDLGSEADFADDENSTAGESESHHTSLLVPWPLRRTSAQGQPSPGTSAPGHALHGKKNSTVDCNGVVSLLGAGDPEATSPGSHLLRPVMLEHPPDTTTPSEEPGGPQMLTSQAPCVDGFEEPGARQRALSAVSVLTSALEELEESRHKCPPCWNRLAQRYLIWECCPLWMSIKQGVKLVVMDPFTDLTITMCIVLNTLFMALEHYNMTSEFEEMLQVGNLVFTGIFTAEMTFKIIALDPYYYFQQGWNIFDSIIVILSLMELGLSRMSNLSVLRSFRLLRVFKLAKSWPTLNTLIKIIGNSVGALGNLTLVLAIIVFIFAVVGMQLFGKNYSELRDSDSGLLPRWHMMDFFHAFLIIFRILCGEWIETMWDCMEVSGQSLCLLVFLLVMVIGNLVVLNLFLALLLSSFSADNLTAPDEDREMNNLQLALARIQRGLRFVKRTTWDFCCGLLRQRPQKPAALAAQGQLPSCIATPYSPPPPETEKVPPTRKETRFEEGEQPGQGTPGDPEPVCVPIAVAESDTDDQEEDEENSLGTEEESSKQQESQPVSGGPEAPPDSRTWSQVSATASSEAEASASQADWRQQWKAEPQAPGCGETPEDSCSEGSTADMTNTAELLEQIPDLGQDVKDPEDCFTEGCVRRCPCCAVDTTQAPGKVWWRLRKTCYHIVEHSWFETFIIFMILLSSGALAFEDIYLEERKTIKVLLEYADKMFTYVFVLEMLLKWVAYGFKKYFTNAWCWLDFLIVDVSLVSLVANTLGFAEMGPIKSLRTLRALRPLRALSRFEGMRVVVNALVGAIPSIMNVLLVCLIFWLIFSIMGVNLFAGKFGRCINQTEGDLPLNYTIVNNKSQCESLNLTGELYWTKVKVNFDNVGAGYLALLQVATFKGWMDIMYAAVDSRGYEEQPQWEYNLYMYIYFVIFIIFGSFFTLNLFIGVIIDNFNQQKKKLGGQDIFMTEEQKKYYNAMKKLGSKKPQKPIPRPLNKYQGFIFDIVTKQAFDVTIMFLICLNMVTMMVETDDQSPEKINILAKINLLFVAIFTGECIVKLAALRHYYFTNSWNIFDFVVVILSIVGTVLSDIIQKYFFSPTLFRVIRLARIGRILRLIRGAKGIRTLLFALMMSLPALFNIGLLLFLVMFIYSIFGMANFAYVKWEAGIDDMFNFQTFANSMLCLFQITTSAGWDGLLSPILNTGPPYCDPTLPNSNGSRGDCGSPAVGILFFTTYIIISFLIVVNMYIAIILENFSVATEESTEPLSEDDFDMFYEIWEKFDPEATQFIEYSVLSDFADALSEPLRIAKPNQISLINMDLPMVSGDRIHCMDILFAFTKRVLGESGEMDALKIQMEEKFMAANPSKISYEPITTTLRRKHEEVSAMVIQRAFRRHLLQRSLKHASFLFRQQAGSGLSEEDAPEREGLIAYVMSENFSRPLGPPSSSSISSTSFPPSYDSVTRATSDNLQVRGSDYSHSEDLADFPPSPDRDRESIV
Chain of Potassium voltage-gated channel subfamily A member 5 (Homo sapiens) (P22460 whole entry): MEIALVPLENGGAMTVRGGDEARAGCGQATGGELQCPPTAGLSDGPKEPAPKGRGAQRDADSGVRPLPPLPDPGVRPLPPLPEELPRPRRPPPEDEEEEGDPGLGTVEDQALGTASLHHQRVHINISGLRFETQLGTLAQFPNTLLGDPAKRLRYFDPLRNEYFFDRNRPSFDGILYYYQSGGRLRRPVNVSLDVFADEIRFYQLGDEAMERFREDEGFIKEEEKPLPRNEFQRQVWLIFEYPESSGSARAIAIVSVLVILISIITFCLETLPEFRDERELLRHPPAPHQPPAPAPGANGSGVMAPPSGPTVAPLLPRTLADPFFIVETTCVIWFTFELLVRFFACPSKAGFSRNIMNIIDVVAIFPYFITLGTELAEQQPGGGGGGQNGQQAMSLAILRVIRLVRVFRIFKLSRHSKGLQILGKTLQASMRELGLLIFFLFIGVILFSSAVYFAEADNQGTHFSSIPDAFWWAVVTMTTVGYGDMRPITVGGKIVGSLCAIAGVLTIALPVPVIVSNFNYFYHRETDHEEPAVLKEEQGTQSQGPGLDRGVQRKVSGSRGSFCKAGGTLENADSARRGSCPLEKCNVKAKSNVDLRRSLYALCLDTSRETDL

On to `OC(CNC1CCCCC1)Cn1c2ccc(Br)cc2c2cc(Br)ccc21` (racemic), for which the “inhibition (INH)” value was “Not Active” in [1], “Active” at Cytochrome P450 3A4, “Active” at Cytochrome P450 2C9 and “Active” at Cytochrome P450 2B6. In addition, the results for the Activity result (in data set [2]; in the data set on Plasmodium berghei [6]) were “Non-toxic” and “Dose dependent effect”, respectively. Also, the MSD in the data set on Plasmodium berghei [3] was found to be 30 days. Moreover, the outcome with Plasmodium berghei [4], with Plasmodium falciparum [9], with Plasmodium falciparum [10], with Plasmodium falciparum [11] and with Plasmodium falciparum [12] was Active. In addition, the outcome in the data set with Plasmodium berghei [5] was inactive. In the data set with Plasmodium berghei [6], the ED50 (in general, the dose at which the effect has come halfway, by size or by number of responders) came out at 11.4 mg/kg/day. Further, in [7], the AUC (usually the area under the concentration-time curve, a measure of exposure) is 3750 ng·h/mL. Moreover, the bioavailability (usually dose-corrected exposure relative to a reference, in per cent) in data set [8] stood at 50%. In addition, the inhibition entry in [13] and in [14] was “inactive” each time.
